From ChEMBL document CHEMBL1155708, “Isoaurostatin, a novel topoisomerase inhibitor produced by Thermomonospora alba” (J Nat Prod, 2001)
Activity calls are given as the source filed them. The calls are words filed in the database; no cut-off is given here.

Key:
[1] = target: T1, DNA topoisomerase (Bos taurus) (UniProt A0JN73); assay: Inhibition calf thymus topoisomerase 1 cleavage activity assessed as increase in nicked pBR322 DNA formation after 40 mins by gel electrophoresis
T1 sequence (whole entry): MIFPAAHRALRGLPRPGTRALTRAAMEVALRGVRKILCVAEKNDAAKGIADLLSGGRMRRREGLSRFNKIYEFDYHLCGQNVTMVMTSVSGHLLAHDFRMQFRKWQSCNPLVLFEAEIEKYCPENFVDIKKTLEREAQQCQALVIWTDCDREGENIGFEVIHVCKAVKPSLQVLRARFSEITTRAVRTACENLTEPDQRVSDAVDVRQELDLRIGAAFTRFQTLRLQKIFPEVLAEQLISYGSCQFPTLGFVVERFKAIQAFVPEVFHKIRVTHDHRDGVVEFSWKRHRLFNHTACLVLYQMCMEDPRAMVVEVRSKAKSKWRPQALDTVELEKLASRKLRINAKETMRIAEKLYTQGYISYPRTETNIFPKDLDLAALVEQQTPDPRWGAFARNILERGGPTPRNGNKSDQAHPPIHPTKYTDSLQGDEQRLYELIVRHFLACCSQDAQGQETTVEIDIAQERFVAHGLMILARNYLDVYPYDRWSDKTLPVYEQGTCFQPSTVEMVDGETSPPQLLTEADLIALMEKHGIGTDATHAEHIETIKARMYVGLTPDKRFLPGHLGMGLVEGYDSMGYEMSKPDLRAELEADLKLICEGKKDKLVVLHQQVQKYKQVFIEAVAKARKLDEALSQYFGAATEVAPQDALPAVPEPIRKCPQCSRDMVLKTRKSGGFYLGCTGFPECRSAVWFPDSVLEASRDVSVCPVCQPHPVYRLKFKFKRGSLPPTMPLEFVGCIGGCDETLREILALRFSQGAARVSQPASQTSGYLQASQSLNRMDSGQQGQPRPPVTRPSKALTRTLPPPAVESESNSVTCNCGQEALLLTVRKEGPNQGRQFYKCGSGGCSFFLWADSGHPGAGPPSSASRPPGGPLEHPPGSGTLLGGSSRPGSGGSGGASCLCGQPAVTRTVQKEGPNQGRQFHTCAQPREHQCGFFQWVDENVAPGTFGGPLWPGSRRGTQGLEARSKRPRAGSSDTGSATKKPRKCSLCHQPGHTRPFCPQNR

Nucleic Acid = assay: Binding affinity to salmon sperm DNA assessed as DNA intercalation by circular dichroism; type: nucleic-acid assay; conditions: Salmonidae
Procedure, shortened: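 CD spectra recorded in 50 mM Tris-HCl pH 8.0 with 100 mM KCl, 1 mM MgCl2 and salmon sperm DNA (25 µg/mL), inhibitor at 0, 10, 30 and 50 µM; spectral change obtained by subtracting the CD of reagent alone from the CD of DNA plus reagent.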

CC[C@@]1(O)C(=O)OCc2c1cc1n(c2=O)Cc2cc3ccccc3nc2-1
Activity [1]: Active
Activity (Nucleic Acid): inactive

COc1cccc2c1C(=O)c1c(O)c3c(c(O)c1C2=O)C[C@@](O)(C(=O)CO)C[C@@H]3O[C@H]1C[C@H](N)[C@H](O)[C@H](C)O1
Activity (Nucleic Acid): Active

O=C1Oc2cc(O)ccc2/C1=C\c1ccc(O)cc1
Activity [1]: inactive
Activity (Nucleic Acid): inactive
